RAD52 anneal inh: blocks human RAD52 DNA annealing. 360,000 compounds, 0.46% hits. inhibition, % at 18.7 µM. recombinant RAD52 DNA annealing, FRET fluorescence;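 active = every replicate showing at least 50% inhibition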
rRNA inh HTS: inhibits bacterial ribosomal RNA function over humanized ribosomes; E. coli WT GFP vs humanized-ribosome RFP mutants, fluorescence, 24 h; hits give low values; DMSO median 0, no signal -100; GFP signal change (wild-type ribosome), % (concentration not given with the values); 350,000 compounds, 1.6% hits; AID 720706;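 active = significant combined selectivity score with lowered wild-type GFP, culture density cut under 30%, mutant RFP and density less affected; inactive = any of these conditions unmet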
GSIS activator: primary screen for activators of insulin secretion dependent on glucose, INS-1E cells, GLuc reporter luminescence. INS-1E GLuc reporter insulin secretion, 2-3 h. activation, % at 16.6 µM. 370,000 compounds, 0.61% hits;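 active = lowest replicate activation of at least 40%, so every replicate reaches that level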
AF4-AF9 inh: inhibitors of human MLL-AF4/AF9 interaction; inhibition, % at 10 µM; AlphaScreen, biotin-AF4 peptide binding to FLAG-AF9; P42568; 350,000 compounds, 0.47% hits;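 active = every replicate reaching a set inhibition limit, whatever the replicate mean, cut at about 25% in these data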
RAD54 inh: blocks human RAD54 Holliday junction branch migration. inhibition, % at 10.4 µM. FAM/BHQ fluorescence. AID 602329. 360,000 compounds, 0.14% hits. Q92698;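 active = mean normalized replicate activity at least 40 and at least half of replicates scoring 40 or more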;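 note: inhibitors cause a drop in the FAM fluorescence signal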
Target sequence (Q92698 whole entry, looked up): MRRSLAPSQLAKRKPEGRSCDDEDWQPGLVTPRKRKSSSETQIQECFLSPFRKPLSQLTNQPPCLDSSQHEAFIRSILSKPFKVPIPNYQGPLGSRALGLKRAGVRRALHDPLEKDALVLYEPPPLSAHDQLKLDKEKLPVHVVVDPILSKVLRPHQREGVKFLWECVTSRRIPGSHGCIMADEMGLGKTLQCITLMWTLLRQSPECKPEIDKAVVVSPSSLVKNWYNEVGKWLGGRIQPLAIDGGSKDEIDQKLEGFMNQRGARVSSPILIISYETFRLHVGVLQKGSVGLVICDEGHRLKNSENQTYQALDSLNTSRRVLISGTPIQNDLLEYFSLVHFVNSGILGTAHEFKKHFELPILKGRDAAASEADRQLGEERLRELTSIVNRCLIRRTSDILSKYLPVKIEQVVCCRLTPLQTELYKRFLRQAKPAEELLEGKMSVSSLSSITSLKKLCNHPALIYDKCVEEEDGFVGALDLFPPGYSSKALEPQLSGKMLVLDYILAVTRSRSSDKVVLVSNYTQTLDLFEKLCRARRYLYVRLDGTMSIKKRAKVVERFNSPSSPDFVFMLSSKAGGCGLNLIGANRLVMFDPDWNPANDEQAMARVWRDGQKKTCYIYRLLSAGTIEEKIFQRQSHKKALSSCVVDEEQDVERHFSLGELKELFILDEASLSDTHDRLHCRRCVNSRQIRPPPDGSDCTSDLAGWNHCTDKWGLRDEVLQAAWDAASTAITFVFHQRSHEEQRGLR
E-selectin induc: E-selectin induction on HUVECs. P16581. HUVEC E-selectin immunofluorescence imaging; normalized: neutral wells 0, TNF-alpha wells 100. activation, % at 7.58 µM. 260,000 compounds, 0.37% hits. AID 686992;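 active = mean E-selectin-positive cell signal at least 10% of the positive control, reached in at least 60% of replicates, without over 20% cell loss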
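Assay system: HUVEC primary endothelial cells. Input: 3,000 HUVEC seeded per well. Doses: one compound dose added by pin transfer. Read-out basis: % PE-positive cells. Benchmarks: TNF-alpha high, DMSO low. Detection: immunofluorescence imaging. Buffer or medium: EGM-2, gelatin.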
Numbers stand for hits; 0 = inactive; ? = inconclusive; - = not tested or not shown; ! = not confirmed by another sample. Only some compounds are listed: those with a hit (about 2.6% of all), similar ones and a draw of the others.

SMILES | RAD52 anneal inh | rRNA inh HTS | GSIS activator | AF4-AF9 inh | RAD54 inh | E-selectin induc
COc1ccc(CCNC(=O)COC(=O)CCC(=O)c2ccc(F)cc2)cc1OC | 0 | 0 | 87 | 0 | - | 0
O=S(=O)(NCc1csc(-c2cccs2)n1)c1cccc(C(F)(F)F)c1 | 0 | 0 | 0 | 0 | 0 | 60
COc1cccc(C2C(=O)c3ccccc3C2=O)c1 | 0 | 0 | 0 | 0 | 0 | 65.5
C[C@H](CO)N1C[C@H](C)[C@@H](CN(C)C(=O)Nc2ccc3c(c2)OCO3)Oc2ccc(NS(C)(=O)=O)cc2C1=O | 0 | 0 | 0 | 0 | 0 | -
CO[C@@H]1CN(C)C(=O)c2ccc(NC(=O)c3ccc4c(c3)OCO4)cc2OC[C@H](C)N(CC2CC2)C[C@H]1C | 0 | 0 | 0 | 0 | 0 | 0
Cc1cc(CNC(=O)COc2cc(F)ccc2[N+](=O)[O-])c2ccccc2n1 | 0 | 0 | 0 | 0 | 0 | 0
CC(C)CNC(=S)N1CCC(c2nc(-c3ccc(F)cc3)no2)CC1 | 0 | -25.6 | 0 | 0 | 0 | 0
COC(=O)C1=CN(Cc2ccc(OC)cc2)C=C(C(=O)OC)C1c1ccsc1 | 0 | -22.1 | 0 | 0 | - | 0
O=C(NCc1ccc2c(c1)OCO2)C(C(=O)c1ccccc1)n1cc(Cl)ccc1=O (centres undefined) | 0 | 0 | 0 | ? | - | -
CCC(=O)N1CC2(CN(Cc3ccccc3Cl)C2)c2c([nH]c3cc(OC)ccc23)[C@@H]1CO | 0 | 0 | 0 | 28.5 | - | 0
CCN(CC)C(=O)c1ccccc1NS(=O)(=O)c1ccc(C)cc1 | - | - | 43.2 | - | 0 | -
CCOC(=O)N1CCN(CC(O)COCCC23CC4CC(CC(C4)C2)C3)CC1 (centres undefined) | - | - | - | - | 0 | -
COc1ccccc1-c1cn(CC[C@@H]2CC[C@H](NC(=O)NC(C)C)[C@H](CO)O2)nn1 | 0 | 0 | 0 | 0 | 0 | 0
CCc1cc(C(=O)c2ccc(OC)cc2)c(NC(=O)CCC(=O)O)s1 | 0 | -42 | 0 | 0 | 0 | 0
CN(CCOc1ccc(Cl)c(Cl)c1)Cc1ccccc1 | 0 | -29.5 | 0 | 0 | 0 | -
Cc1cc(=O)n2ccsc2n1 | 0 | 0 | 47 | 0 | 0 | 0
O=C(NCCN1CCC(n2c(=O)[nH]c3ccccc32)CC1)N1c2ccccc2Sc2ccccc21 | 0 | -36 | 0 | 0 | - | 0
Cc1cc(=O)oc2c3c(cc(OCC(=O)N[C@@H](C)C(=O)O)c12)OC(C)(C)CC3 | 0 | 0 | 0 | 0 | 0 | 0
CCCC#Cc1ccc2c(c1)O[C@@H](CN(C)C(=O)c1ccccc1)[C@@H](C)CN([C@H](C)CO)S2(=O)=O | 0 | 0 | 0 | 0 | 0 | 96
NC(=O)COC(=O)CSc1cccc2cccc(Cl)c12 | 0 | -29 | 0 | 0 | - | 0
COc1ccc(C(=O)NNC(=O)CSc2nnc(COc3ccccc3OC)n2C)cc1 | - | - | 41 | - | 0 | -
CC(C)(C)NC(=O)CON=C1c2ccccc2-c2ccccc21 | 0 | 0 | 0 | 0 | 0 | -
Fc1ccc(CNC(=S)NCc2ccc(F)cc2)cc1 | 0 | -31.1 | 0 | 0 | - | 0
Cc1cc(/C=C(/C#N)C(=O)O)c(C)n1-c1cccc2ccccc12 | 0 | 0 | 0 | 0 | 0 | 0
O=C(C[C@H]1CC[C@H]2[C@@H](COC[C@@H](O)CN2C(=O)c2ccc(F)cc2)O1)Nc1nccs1 | 0 | 0 | 0 | 0 | 0 | 0
Cc1cc(Br)cn2c(Cc3cccc(F)c3)c(-c3ccco3)nc12 | 0 | 0 | 66 | 0 | - | 0

Screening data as filed in PubChem.
